Experimental data from ChEMBL document CHEMBL1144645, “The discovery of highly selective erbB2 (Her2) inhibitors for the treatment of cancer” (Bioorg Med Chem Lett, 2007).

How the values were obtained:
[1] = target: Epidermal growth factor receptor and ErbB2 (HER1 and HER2) (Homo sapiens) (UniProt P04626+P00533); assay: Selectivity for erbB2 over EGFR; type: protein assay
Outline: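 Cell selectivity: IC50 ratio between two NIH3T3 lines run under identical conditions, one carrying human EGFR and one carrying the EGFR-extracellular/erbB2-intracellular chimera. Each line takes 2 h inhibitor, then 15 min human recombinant EGF. Phosphotyrosine measured with HRP-PY-54 and TMB at 450 nm.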

[2] = target: T1, Receptor tyrosine-protein kinase erbB-2 (Homo sapiens, UniProt P04626); assay: Inhibition of erbB2 in NH3T3 cells; type: cell-based
Outline: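 NIH3T3 cells expressing a chimera of EGFR extracellular and erbB2 intracellular domains are plated, exposed to inhibitor for 2 h, then stimulated with human recombinant EGF for 15 min. Receptor phosphotyrosine read with HRP-PY-54 antibody and TMB, A450. IC50 is the mean of at least two experiments.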

[3] = target: T1, Receptor tyrosine-protein kinase erbB-2; assay: Inhibition of erbB2 expressed in Sf9 cells
Outline: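 GST-tagged erbB2 intracellular domain (residues 675–1255) made in baculovirus/Sf9 and purified; ~15 ng enzyme phosphorylates poly(Glu,Tyr) with 1 mM ATP plus inhibitor over 6 min. Phosphotyrosine detected by HRP-PY-54 antibody and TMB, A450. IC50 is the mean of at least two experiments.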

T1 sequence (P04626 whole entry, the tested form may be a part): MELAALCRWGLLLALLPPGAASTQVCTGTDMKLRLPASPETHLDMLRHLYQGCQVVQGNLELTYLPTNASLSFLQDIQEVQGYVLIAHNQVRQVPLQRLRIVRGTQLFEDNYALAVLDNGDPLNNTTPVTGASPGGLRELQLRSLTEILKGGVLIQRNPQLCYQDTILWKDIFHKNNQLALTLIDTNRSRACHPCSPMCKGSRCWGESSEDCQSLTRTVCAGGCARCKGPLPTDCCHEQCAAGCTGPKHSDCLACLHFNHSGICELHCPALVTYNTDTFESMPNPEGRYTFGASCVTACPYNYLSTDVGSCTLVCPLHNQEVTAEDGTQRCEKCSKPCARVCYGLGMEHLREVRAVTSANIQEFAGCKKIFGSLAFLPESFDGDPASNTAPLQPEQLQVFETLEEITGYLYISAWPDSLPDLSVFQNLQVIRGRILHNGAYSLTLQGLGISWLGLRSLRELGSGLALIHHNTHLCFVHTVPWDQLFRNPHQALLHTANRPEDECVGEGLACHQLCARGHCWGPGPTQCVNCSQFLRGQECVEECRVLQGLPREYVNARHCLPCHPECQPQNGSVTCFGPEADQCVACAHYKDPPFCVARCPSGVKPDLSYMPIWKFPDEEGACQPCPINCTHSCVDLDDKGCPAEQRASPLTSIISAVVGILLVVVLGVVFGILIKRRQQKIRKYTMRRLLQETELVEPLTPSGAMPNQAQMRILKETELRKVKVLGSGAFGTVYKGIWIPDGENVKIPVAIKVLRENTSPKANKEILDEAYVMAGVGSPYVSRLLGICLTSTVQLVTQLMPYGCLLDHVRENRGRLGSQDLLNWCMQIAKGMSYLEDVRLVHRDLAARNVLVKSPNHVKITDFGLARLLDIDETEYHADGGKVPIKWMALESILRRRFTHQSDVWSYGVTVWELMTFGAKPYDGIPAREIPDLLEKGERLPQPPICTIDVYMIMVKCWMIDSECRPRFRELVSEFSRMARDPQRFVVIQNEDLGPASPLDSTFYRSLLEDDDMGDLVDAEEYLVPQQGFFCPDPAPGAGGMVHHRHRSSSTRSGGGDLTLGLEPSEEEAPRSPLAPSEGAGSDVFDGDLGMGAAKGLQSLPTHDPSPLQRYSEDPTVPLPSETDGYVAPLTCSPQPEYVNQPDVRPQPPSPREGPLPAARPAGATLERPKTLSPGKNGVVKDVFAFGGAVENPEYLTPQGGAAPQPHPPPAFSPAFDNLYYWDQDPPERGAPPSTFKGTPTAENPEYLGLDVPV

Selectivity ratio [1]	IC50 [2] [nM]	IC50 [3] [nM]	Structure (SMILES)
> 200	51	150	COCC(=O)NCC#Cc1ccc2ncnc(Nc3ccc(OC4CCN(C(=O)C5CCC5)CC4)c(C)c3)c2c1
–	–	> 10000	COCC(=O)NCC#Cc1ccc2ncnc(Nc3ccc(OC4CCNCC4)c(C)c3)c2c1
11	530	260	COCCOc1cc2ncnc(Nc3ccc(OC4CCN(C(=O)CC(C)(C)C)CC4)c(C)c3)c2cc1OCCOC
230	15	280	Cc1cc(Nc2ncnc3cnc(NCCN4CCOCC4)cc23)ccc1Oc1ccc(C(=O)NCC(C)(C)C)cc1
> 100	< 10	36	Cc1cc(Nc2ncnc3cnc(N4CCCC4)cc23)ccc1Oc1ccc(C(=O)NCC(C)(C)C)cc1
200	23	140	COCC(=O)NCC#Cc1ccc2ncnc(Nc3ccc(Oc4ccc(C(=O)NCC(C)(C)C)cc4)c(C)c3)c2c1
> 350	29	44	COCCOc1ccc2ncnc(Nc3ccc(OC4CCN(C(=O)C5CCCC5)CC4)c(C)c3)c2c1
–	–	140	COCC(=O)NCC#Cc1ccc2ncnc(Nc3ccc(Oc4cccc(C(=O)Nc5ccccc5)c4)c(C)c3)c2c1
–	–	> 10000	CNC(=O)c1ccc(Oc2ccc(Nc3ncnc4ccc(C#CCNC(=O)COC)cc34)cc2C)cc1
25	180	25	CNc1cc2c(Nc3ccc(OC4CCN(C(=O)Nc5c(F)cccc5F)CC4)c(C)c3)ncnc2cn1
230	13	30	CNc1cc2c(Nc3ccc(Oc4ccc(C(=O)NCC(C)(C)C)cc4)c(C)c3)ncnc2cn1
210	16	7	Cc1cc(Nc2ncnc3cnc(N4CCOCC4)cc23)ccc1OC1CCN(C(=O)Nc2c(F)cccc2F)CC1
–	–	> 10000	COCC(=O)NCC#Cc1ccc2ncnc(Nc3ccc(Oc4ccc(C(=O)N(C)C)cc4)c(C)c3)c2c1
6.5	840	230	COCCOc1cc2ncnc(Nc3ccc(OC4CCN(C(=O)Nc5c(F)cccc5F)CC4)c(C)c3)c2cc1OCCOC
11	250	46	COc1ccc2ncnc(Nc3ccc(OC4CCN(C(=O)Nc5c(F)cccc5F)CC4)c(C)c3)c2c1
92	75	210	COCC(=O)NCC#Cc1ccc2ncnc(Nc3ccc(OC4CCN(C(=O)c5cccc(Cl)c5)CC4)c(C)c3)c2c1
23	67	19	COc1cc2ncnc(Nc3ccc(OC4CCN(C(=O)Nc5c(F)cccc5F)CC4)c(C)c3)c2cc1OC
–	–	> 10000	COCC(=O)NCC#Cc1ccc2ncnc(Nc3ccc(OC4CCN(C(C)=O)CC4)c(C)c3)c2c1
250	30	18	COCC(=O)NCC#Cc1ccc2ncnc(Nc3ccc(Oc4cccc(C(=O)NC(C)(C)C)c4)c(C)c3)c2c1
–	–	> 10000	COCC(=O)NCC#Cc1ccc2ncnc(Nc3ccc(Oc4cccc(C(=O)N(C)C)c4)c(C)c3)c2c1
–	–	> 10000	COCC(=O)NCC#Cc1ccc2ncnc(Nc3ccc(Oc4ccc(C(=O)Nc5ccccc5)cc4)c(C)c3)c2c1
–	2900	550	COCC(=O)NCC#Cc1ccc2ncnc(Nc3ccc(OC4CCN(C(=O)C5CCCO5)CC4)c(C)c3)c2c1 (stereo unspecified)
–	–	> 10000	CNC(=O)c1cccc(Oc2ccc(Nc3ncnc4ccc(C#CCNC(=O)COC)cc34)cc2C)c1
–	–	> 10000	COCC(=O)NCC#Cc1ccc2ncnc(Nc3ccc(Oc4ccc(C(=O)NC(C)(C)C)cc4)c(C)c3)c2c1
–	–	96	COc1ccc2ncnc(Nc3ccc(OC4CCN(C(=O)CC(C)(C)C)CC4)c(C)c3)c2c1
–	–	> 10000	COCC(=O)NCC#Cc1ccc2ncnc(Nc3ccc(OC4CCN(C)CC4)c(C)c3)c2c1
–	–	> 10000	COCC(=O)NCC#Cc1ccc2ncnc(Nc3ccc(OC4CCN(C(=O)COC)CC4)c(C)c3)c2c1
